This note sets out measurements from ChEMBL document CHEMBL3120053, “Airborne antituberculosis activity of Eucalyptus citriodora essential oil” (J Nat Prod, 2014).

Structures are written as SMILES. Values after ≈ are worked out from the molar mass of the structure shown.

The nature of data set [1]: Partition coefficient, log K of the compound in n-hexane/methyl tert-butylether/acetonitrile 10:1:10 solvent system by HSCCC/EECCC analysis. The data set is classed as physicochemical. The procedure, abridged: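 K values derived from volumetric measurements of the HSCCC run. Fraction collection began 1 h after loading at 4 min (6 mL) per fraction. Elution ran 5 h, then sweep elution and extrusion of the stationary phase for another 5 h, giving 160 TLC-monitored fractions.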

Data set [2] deals with Mycobacterium tuberculosis. Description: Antimicrobial activity against Mycobacterium tuberculosis H37Rv assessed as growth inhibition by gaseous contact assay relative to control. The class given is functional. The gist of the method: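 Gaseous contact (microatmosphere) assay. Virulent pan-sensitive M.tb H37Rv (ATCC 27294) frozen stocks were diluted so 100 μL gave 200−400 colonies on Middlebrook 7H11 agar, then dried 4−5 h at room temperature. 5 μL of sample in EtOAc (100 mg/mL) went on a filter disk in the inverted lid (≈70 cm3 headspace). Plates were sealed, held at 37 °C, cfu counted at 21 days, and % inhibition calculated.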

Data set [3] relates to Mycobacterium tuberculosis. The data set can be described thus: Antimicrobial activity against Mycobacterium tuberculosis H37Rv by BACTEC radiometric assay. The class given is functional.

`C=CC(C)(O)CCC=C(C)C` (centres undefined) [LINALOOL]: the “log K” value in data set [1] worked out at 0.74. Turning to `C=C(C)[C@H]1CC[C@@H](C)C[C@H]1O` (relative stereo), the “log K” value in data set [1] is given as 2.98. On to `CC1=CC[C@@H](C(C)(C)O)CC1` [ALPHA-TERPINEOL], for which, in data set [1], the “log K” value worked out at 0.82.

`C[C@@H]1CC[C@@H]2[C@@H]1[C@H]1[C@@H](CC[C@@]2(C)O)C1(C)C` [GLOBULOL]: the “log K” value in data set [1] is given as 1.79. Consider `CC12CCC(CC1)C(C)(C)O2` [EUCALYPTOL], for which the “growth inhibition (GI)” value in data set [2] came to 0%. With `C=C(C)[C@@H]1CC[C@@H](C)C[C@H]1O` [ISOPULEGOL], the “growth inhibition (GI)” value in data set [2] is recorded as 64%. Further, the “log K” value in data set [1] is on record as 0.87. With `CC(C)=CCCC(C)CCO` (centres undefined) [CITRONELLOL], the minimum inhibitory concentration (MIC) (commonly the smallest concentration in the dilution series that meets the test's criterion for growth inhibition) in data set [3] came out at 64 µg/mL (≈ 410 µM). Besides, the “growth inhibition (GI)” value in data set [2] came out at 100%. Besides, in data set [1], the “log K” value was determined as 0.69. For `C[C@H]1CC[C@@H]2[C@H]1[C@@H]1[C@H](CC[C@]2(C)O)C1(C)C`, the “log K” value in data set [1] was 1.18. In the case of `C=C(C)[C@@H]1CC[C@@H](C)C[C@H]1OC(C)=O`, the “log K” value in data set [1] was 1.55.

`CC(C)=CCC/C(C)=C/CC/C(C)=C/CO` [FARNESOL]: in data set [3], the minimum inhibitory concentration (MIC) amounted to 8 µg/mL (≈ 36 µM). For the same compound, the “log K” value in data set [1] was 1.79.

Take `CC1=C[C@@H]2[C@@H](CC1)[C@@](C)(O)CC[C@H]2C(C)C` [T-CADINOL]: the “log K” value in data set [1] was determined as 1.55.

For `CC1=C[C@H]2[C@H](C(C)C)CC[C@@H](C)[C@]2(O)CC1`, the “log K” value in data set [1] amounted to 1.8. For `C/C1=C\CC(C)(C)/C=C/C[C@@]2(C)O[C@@H]2CC1`, the “log K” value in data set [1] was 1.55. Turning to `CC(=O)OCCC(C)CCC=C(C)C` (centres undefined) [CITRONELLYL ACETATE], the “log K” value in data set [1] came out at 1.55. `C=C1CCCC(C)(C)[C@H]2C=C(C)CC[C@@H]12`: the “log K” value in data set [1] was determined as 1.6.

As for `C=C1CCC[C@]2(C)CC[C@@H](C(C)(C)O)C[C@@H]12` [BETA-EUDESMOL], in data set [1], the “log K” value is recorded as 1.6. For the compound `C=C1CC[C@@H]2[C@H]([C@H]3[C@H]1CC[C@]3(C)O)C2(C)C` [SPATHULENOL], the “log K” value in data set [1] came to 1.18. `CC(C)=CCC/C(C)=C\CO` [NEROL] displayed a minimal inhibitory concentration (MIC) in data set [3] of 128 µg/mL (≈ 830 µM). With `CC(C)=CCC[C@H](C)CC=O` [(-)-CITRONELLAL], the “growth inhibition (GI)” value in data set [2] is 18%. Besides, in data set [1], the “log K” value amounted to 1.02. Regarding `Cc1cc(C(C)(C)C)cc(C(C)(C)C)c1O`, the “log K” value in data set [1] is 1.79. Still for that read-out and setting: to `C[C@@H]1CC[C@H]2[C@@H]1[C@H]1[C@@H](CC[C@]2(C)O)C1(C)C` belongs 1.55; to `CC12CCCCC1=CC(=O)CC2` (centres undefined), 1.55; to `CC1=CC[C@H]2C(C)=CC[C@@H](C(C)C)[C@@H]2C1`, 2.98. With `C[C@@H]1CC[C@@H](C(C)(C)O)C(O)C1` (some centres undefined), the “log K” value in data set [1] was 0.87. On the same count and under the same terms, the result for `C=C(C)[C@H]1CC[C@H](C)C[C@H]1O` (relative stereo) reads 0.82; that for `C=C1CC/C=C(\C)CC[C@@H]2[C@@H]1CC2(C)C` [BETA-CARYOPHYLLENE], 2.98. In the case of `C=C1CC[C@@H]2[C@H]([C@@H]3[C@H](C)CC[C@H]13)C2(C)C`, in data set [1], the “log K” value was found to be 2.98. As to `C=C(C)[C@@H]1CC[C@@]2(C)CCCC(=C)[C@@H]2C1` [BETA-SELINENE], the “log K” value in data set [1] amounted to 1.79. Regarding `CC(C)=CCC/C(C)=C/CC/C(C)=C/CC/C(C)=C/CO` [GERANYLGERANIOL], the “log K” value in data set [1] turned out to be 1.6. For `CC1(C)C[C@H]2[C@H]1CC[C@]1(C)CCC[C@@]2(O)C1`, the “log K” value in data set [1] came to 1.6. Consider `CC(C)=CCC/C(C)=C/CC/C(C)=C/C=O`, for which, in data set [1], the “log K” value was 1.79. Turning to `CC1=C[C@@H]2C(=C(C)CC[C@H]2C(C)C)CC1` [(+)-DELTA-CADINENE], the “log K” value in data set [1] is on record as 2.98. In the case of `CC1=CCC[C@]2(C)CC[C@@H](C(C)(C)O)C[C@@H]12`, the “log K” value in data set [1] came out at 1.8. In the case of `CC(C)=CCC/C(C)=C/CO` [GERANIOL], the MIC in data set [3] stood at 64 µg/mL (≈ 415 µM).
